Results published in ChEMBL document CHEMBL1158380 (Eur J Med Chem, 2009).

Columns and labels:
Bos taurus [1] = species on record: Bos taurus; assay: Displacement of [3H]colchicine from bovine brain tubulin at 5 uM by scintillation counting
Outline: (§1)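 Electrophoretically homogeneous bovine brain tubulin (1.0 µM, 0.1 mg/mL) in a tubulin-stabilizing buffer with 5.0 µM [3H]colchicine and compound at 1.0, 5.0 or 50 µM, final DMSO 5% (v/v). Incubation was 10 min at 37 °C. Reactions were stopped with ice water and filtered through stacked DEAE-cellulose filters. Read-out is % inhibition of colchicine binding.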

Bos taurus [2] = species on record: Bos taurus; assay: Displacement of [3H]colchicine from bovine brain tubulin at 50 uM by scintillation counting; outline: as §1
[3] = Inhibition of bovine brain tubulin by spectrophotometry; design: species or system Bos taurus
Outline: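 Assembly of electrophoretically homogeneous bovine brain tubulin at 10 µM (1.0 mg/mL) in 0.8 M monosodium glutamate pH 6.6 with 4% DMSO. Tubulin was preincubated with compound at varying concentrations for 15 min at 30 °C without GTP, chilled, then 0.4 mM GTP was added. After a jump from 0 to 30 °C, turbidity at 350 nm was followed for 20 min.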

MCF7 = assay: Antiproliferative activity against human MCF7 cells after 48 hrs by sulforhodamine B assay; assay type: functional, cell-based; details: MCF7, 48 h
Outline: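 MCF-7 cells from the NCI screening program, grown as monolayers in RPMI 1640 with 5% FBS at 37 °C in humidified 5% CO2. Cells were seeded 24 h before compound addition (DMSO, final 1% v/v) at varying concentrations.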

HCT-8 = assay: Cytotoxicity against human HCT8 cells after 72 hrs by MTT assay; assay type: functional, cell-based; details: HCT-8, 72 h
Outline: (§2)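 Four human tumour lines (MDA/MB-435, HCT-8, SF-295, HL-60) were exposed to compound at 0.0009–5 µg/mL for 72 h. Growth was quantified by living-cell reduction of MTT to blue formazan.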

MDA-MB-435 = assay: Cytotoxicity against human MDA-MB-435 cells after 72 hrs by MTT assay; assay type: functional, cell-based; details: MDA-MB-435, 72 h; outline: as §2
SF-295 = assay: Cytotoxicity against human SF295 cells after 72 hrs by MTT assay; assay type: functional, cell-based; details: SF-295, 72 h; outline: as §2
HL-60 = assay: Cytotoxicity against human HL60 cells after 72 hrs by MTT assay; assay type: functional, cell-based; details: HL-60, 72 h; outline: as §2
Bos taurus [4] = species on record: Bos taurus; assay: Displacement of [3H]colchicine from bovine brain tubulin at 1 uM by scintillation counting

Row | SMILES | Activity (Bos taurus [1]) [%] | Activity (Bos taurus [2]) [%] | IC50 [3] [nM] | IC50 (MCF7) [nM] | IC50 (HCT-8) [nM] | IC50 (MDA-MB-435) [nM] | IC50 (SF-295) [nM] | IC50 (HL-60) [nM] | Activity (Bos taurus [4]) [%]
1 | COc1ccc(CCc2cc(OC)c(OC)c(OC)c2)cc1 | 50 | 89 | 2600 | 78 | – | – | – | – | –
2 | COc1ccc(Cc2cc(OC)c(OC)c(OC)c2)cc1 | 36 | 83 | 4000 | 130 | – | – | – | – | –
3 | COc1ccc(Sc2cc(OC)c(OC)c(OC)c2)cc1 | 89 | – | 1200 | 16 | 40 | 3 | 30 | 3 | 56
4 | COc1ccc(Cc2cc(OC)c(OC)c(OC)c2)cc1O | 44 | 91 | 2900 | 59 | – | – | – | – | –
5 | COc1ccc(C(=O)c2cc(OC)c(OC)c(OC)c2)cc1 | 50 | 95 | 2200 | 160 | – | – | – | – | –
6 | COc1ccc(/C=C/c2cc(OC)c(OC)c(OC)c2)cc1O [E-COMBRETASTATIN A-4] | – | – | – | 1.4 | – | – | – | – | 85
7 | COc1ccc(S(=O)(=O)c2cc(OC)c(OC)c(OC)c2)cc1 | 18 | 53 | > 40000 | 2600 | 12200 | 2320 | 8100 | 4750 | –
8 | COc1ccc(C(=O)c2cc(OC)c(OC)c(OC)c2)cc1O [PHENSTATIN] | 78 | – | 730 | 34 | – | – | – | – | 70
9 | COc1ccc(CCc2cc(OC)c(OC)c(OC)c2)cc1O | 67 | – | 1600 | 13 | – | – | – | – | 49
10 | COc1ccc([S+]([O-])c2cc(OC)c(OC)c(OC)c2)cc1 (centres undefined) | 16 | 41 | 31000 | 2200 | 470 | 280 | 1460 | 340 | –
11 | COc1ccc(/C=C/c2cc(OC)c(OC)c(OC)c2)cc1 | 97 | – | 1100 | 4.8 | – | – | – | – | 74
